Values belong to the molecule of their own block, whether it stands above or below them. Activity calls are given as the source filed them. No cut-off for these calls is given here.
Experiments:
Prunus dulcis = assay: Inhibition of sweet almond beta-glucosidase at 1 mM
[1] = target: T1, Early activation antigen CD69 (Homo sapiens, UniProt Q07108); assay: Binding affinity to rhodamine-labeled human CD69 receptor after 2 hrs by fluorescence assay
T1 sequence (Q07108 whole entry): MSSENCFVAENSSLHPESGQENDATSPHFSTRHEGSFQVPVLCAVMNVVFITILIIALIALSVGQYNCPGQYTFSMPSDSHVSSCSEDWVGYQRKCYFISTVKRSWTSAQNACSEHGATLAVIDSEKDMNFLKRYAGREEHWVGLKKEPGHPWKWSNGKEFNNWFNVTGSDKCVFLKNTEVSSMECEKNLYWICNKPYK
Procedure, shortened: (§1)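 Competitive displacement assay: the compound's ability to displace a high-affinity receptor ligand was measured on rat NKR-P1A and human CD69 activating receptors. Affinity was expressed relative to free N-acetyl-D-glucosamine as the reference ligand.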

[2] = target: T2, Killer cell lectin-like receptor subfamily B member 1A (Rattus norvegicus, UniProt P27471); assay: Binding affinity to fluorescein-labeled rat NKR-P1A after 2 hrs by fluorescence assay; procedure, shortened: as §1
T2 sequence (P27471 whole entry): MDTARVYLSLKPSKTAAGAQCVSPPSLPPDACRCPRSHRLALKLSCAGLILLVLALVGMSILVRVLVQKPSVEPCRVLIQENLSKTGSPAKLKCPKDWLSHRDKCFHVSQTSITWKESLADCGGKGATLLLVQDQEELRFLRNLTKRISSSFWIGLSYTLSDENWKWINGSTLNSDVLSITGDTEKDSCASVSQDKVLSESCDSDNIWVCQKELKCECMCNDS

[3] = target: T3, Beta-galactosidase (Aspergillus oryzae) (UniProt Q2U7N3); assay: Inhibition of Aspergillus oryzae beta-galactosidase at 1 mM
T3 sequence (whole entry): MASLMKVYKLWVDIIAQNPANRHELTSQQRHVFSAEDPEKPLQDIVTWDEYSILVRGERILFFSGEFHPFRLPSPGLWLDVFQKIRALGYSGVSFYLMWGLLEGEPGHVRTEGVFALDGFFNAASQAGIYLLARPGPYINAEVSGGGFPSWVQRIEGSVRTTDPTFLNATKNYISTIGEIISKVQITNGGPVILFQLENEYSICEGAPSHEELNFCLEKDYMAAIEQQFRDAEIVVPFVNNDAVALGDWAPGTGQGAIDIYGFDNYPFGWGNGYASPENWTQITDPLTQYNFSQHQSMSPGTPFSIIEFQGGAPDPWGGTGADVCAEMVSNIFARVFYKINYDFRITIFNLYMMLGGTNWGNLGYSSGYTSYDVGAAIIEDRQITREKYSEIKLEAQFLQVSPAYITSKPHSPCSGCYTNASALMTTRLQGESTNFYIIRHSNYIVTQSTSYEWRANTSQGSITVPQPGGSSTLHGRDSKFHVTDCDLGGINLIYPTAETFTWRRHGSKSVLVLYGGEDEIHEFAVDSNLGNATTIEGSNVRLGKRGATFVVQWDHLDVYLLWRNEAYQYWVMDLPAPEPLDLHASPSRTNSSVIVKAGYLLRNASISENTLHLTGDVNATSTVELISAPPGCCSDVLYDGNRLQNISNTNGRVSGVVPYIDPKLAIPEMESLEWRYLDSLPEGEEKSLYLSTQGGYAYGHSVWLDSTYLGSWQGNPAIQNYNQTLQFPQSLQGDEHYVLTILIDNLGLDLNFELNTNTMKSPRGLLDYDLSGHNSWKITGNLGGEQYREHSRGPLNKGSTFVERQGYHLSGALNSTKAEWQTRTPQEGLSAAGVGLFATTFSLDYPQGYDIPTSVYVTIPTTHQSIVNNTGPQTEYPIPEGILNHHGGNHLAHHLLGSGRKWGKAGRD

[4] = target: Beta-galactosidase (Escherichia coli) (UniProt Q8VNN2); assay: Inhibition of Escherichia coli beta-galactosidase at 1 mM
Sequence of Beta-galactosidase (Escherichia coli) (Q8VNN2 whole entry, looked up): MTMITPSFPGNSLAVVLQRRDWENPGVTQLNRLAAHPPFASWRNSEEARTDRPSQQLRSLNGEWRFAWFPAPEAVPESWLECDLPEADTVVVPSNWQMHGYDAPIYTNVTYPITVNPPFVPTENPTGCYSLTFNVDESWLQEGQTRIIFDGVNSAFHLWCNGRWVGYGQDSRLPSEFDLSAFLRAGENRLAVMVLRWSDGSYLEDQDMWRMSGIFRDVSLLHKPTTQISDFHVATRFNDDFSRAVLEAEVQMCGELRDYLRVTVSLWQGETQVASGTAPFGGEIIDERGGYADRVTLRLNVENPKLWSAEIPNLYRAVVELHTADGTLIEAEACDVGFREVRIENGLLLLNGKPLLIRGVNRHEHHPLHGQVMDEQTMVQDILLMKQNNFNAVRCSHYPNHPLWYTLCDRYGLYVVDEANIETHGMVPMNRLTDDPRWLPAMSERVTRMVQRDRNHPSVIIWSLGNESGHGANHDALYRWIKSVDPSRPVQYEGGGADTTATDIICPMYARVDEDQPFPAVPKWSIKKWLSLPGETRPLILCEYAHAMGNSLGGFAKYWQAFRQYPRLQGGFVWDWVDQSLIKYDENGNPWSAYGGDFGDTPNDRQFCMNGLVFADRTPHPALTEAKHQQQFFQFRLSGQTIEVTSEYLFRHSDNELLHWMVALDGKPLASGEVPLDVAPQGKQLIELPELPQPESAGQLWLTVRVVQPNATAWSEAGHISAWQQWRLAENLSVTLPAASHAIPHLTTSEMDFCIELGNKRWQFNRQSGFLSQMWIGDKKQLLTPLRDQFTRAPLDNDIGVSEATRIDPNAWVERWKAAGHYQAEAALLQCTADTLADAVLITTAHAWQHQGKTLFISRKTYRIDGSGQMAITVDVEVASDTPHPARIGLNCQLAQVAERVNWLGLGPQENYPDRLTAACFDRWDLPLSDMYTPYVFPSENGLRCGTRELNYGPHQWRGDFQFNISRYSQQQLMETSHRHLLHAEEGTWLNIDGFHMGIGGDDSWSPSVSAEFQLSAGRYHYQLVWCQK

Aspergillus oryzae = assay: Inhibition of Aspergillus oryzae CCF 1066 beta-N-acetylglucosaminidase at 2 mM
Penicillium oxalicum = assay: Inhibition of Penicillium oxalicum CCF 1959 beta-N-acetylglucosaminidase at 2 mM
Penicillium pittii = assay: Inhibition of Penicillium pittii CCF 2277 beta-N-acetylglucosaminidase at 2 mM
Talaromyces flavus = assay: Inhibition of Talaromyces flavus CCF 2686 beta-N-acetylglucosaminidase at 2 mM
Saccharomyces cerevisiae = assay: Inhibition of yeast alpha-glucosidase at 1 mM
[5] = target: Alpha-galactosidase (Coffea arabica) (UniProt Q42656); assay: Inhibition of green coffee bean alpha-galactosidase at 1 mM
Sequence of Alpha-galactosidase (Coffea arabica) (Q42656 16-378 limits assumed): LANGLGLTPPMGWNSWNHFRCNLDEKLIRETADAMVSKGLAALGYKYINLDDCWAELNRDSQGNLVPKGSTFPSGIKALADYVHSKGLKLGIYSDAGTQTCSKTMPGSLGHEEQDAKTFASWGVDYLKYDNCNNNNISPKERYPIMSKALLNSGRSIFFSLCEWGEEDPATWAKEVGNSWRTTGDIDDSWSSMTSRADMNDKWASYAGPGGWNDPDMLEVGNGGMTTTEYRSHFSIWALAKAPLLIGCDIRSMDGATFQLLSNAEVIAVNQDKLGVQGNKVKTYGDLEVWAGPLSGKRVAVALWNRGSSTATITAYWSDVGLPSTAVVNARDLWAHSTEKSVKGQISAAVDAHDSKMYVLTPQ

Beta-galactosidase = Beta-galactosidase (Escherichia coli, UniProt Q8VNN2); assay: Inhibition of Escherichia coli beta-galactosidase
Sequence of Beta-galactosidase (Q8VNN2 whole entry): as the sequence (Q8VNN2 whole entry, looked up) above

SMILES: OC[C@H]1O[C@@H](n2ccnn2)[C@H](O)[C@@H](O)[C@@H]1O
inhibition (Prunus dulcis): inactive

SMILES: CC(=O)N[C@@H]1[C@@H](O)[C@H](O)[C@@H](CO)O[C@H]1O [N-ACETYLGLUCOSAMINE]
IC50 [1]: 126 µM | IC50 [2]: 2 µM

SMILES: OC[C@H]1O[C@@H](n2ccnn2)[C@H](O)[C@@H](O)[C@H]1O
inhibition [3]: inactive | inhibition [4]: inactive

SMILES: CC(=O)N[C@@H]1[C@@H](O)[C@H](O)[C@@H](CO)O[C@H]1n1ccnn1
IC50 [1]: 3.98 µM | inhibition (Aspergillus oryzae): inactive | IC50 [2]: 0.0631 µM | inhibition (Penicillium oxalicum): inactive | inhibition (Penicillium pittii): inactive | inhibition (Talaromyces flavus): inactive

SMILES: OC[C@H]1O[C@@H](n2cc(-c3ccccc3)nn2)[C@H](O)[C@@H](O)[C@@H]1O
Ki (Beta-galactosidase): 330 µM

Other lines, results leading:

inhibition (Saccharomyces cerevisiae): inactive
SMILES: OC[C@H]1O[C@H](n2ccnn2)[C@H](O)[C@@H](O)[C@@H]1O

inhibition [5]: inactive
SMILES: OC[C@H]1O[C@H](n2ccnn2)[C@H](O)[C@@H](O)[C@H]1O

Reference: ChEMBL document CHEMBL1177763, “Synthesis and biological activity of glycosyl-1H-1,2,3-triazoles” (Bioorg Med Chem Lett, 2010)
